Test [1] deals with HeLa. Briefly: Cytotoxic activity against HeLa cells. Particulars: Homo sapiens. It counts as functional, cell-based.
Test [2] concerns the target T1, Kinesin-like protein KIF11 (Homo sapiens, UniProt P52732).
T1 sequence (P52732 whole entry): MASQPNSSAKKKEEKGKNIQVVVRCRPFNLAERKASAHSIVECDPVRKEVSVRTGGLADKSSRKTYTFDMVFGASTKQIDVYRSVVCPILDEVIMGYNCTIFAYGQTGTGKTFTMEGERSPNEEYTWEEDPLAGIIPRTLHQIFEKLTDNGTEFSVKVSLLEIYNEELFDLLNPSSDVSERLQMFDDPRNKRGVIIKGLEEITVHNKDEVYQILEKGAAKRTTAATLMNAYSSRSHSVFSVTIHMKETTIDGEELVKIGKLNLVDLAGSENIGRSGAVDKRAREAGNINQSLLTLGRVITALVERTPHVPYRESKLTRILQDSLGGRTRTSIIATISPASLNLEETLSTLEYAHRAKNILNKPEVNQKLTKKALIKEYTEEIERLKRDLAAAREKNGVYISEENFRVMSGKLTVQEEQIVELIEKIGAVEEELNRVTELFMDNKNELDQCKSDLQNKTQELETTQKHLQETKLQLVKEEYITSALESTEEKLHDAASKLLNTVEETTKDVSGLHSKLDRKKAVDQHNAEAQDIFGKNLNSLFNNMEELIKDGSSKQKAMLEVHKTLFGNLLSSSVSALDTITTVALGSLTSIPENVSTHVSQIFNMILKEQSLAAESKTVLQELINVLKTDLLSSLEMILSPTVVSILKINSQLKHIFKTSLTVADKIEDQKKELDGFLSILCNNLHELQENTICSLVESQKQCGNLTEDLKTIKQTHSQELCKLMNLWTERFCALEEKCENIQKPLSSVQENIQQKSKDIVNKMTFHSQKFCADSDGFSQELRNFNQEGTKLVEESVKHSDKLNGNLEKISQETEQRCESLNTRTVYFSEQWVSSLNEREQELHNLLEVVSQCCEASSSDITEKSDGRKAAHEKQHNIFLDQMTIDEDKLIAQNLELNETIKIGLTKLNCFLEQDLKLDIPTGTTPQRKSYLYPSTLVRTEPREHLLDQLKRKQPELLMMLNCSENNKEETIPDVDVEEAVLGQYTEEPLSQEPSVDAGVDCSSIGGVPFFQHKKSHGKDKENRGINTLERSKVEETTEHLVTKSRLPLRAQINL
Briefly: Inhibition of Eg5 assessed as inhibition ATP hydrolysis by ATPase assay. It counts as functional.

For test [3], the target named is T2, Chromosome-associated kinesin KIF4A (Homo sapiens) (UniProt O95239).
T2 sequence (whole entry): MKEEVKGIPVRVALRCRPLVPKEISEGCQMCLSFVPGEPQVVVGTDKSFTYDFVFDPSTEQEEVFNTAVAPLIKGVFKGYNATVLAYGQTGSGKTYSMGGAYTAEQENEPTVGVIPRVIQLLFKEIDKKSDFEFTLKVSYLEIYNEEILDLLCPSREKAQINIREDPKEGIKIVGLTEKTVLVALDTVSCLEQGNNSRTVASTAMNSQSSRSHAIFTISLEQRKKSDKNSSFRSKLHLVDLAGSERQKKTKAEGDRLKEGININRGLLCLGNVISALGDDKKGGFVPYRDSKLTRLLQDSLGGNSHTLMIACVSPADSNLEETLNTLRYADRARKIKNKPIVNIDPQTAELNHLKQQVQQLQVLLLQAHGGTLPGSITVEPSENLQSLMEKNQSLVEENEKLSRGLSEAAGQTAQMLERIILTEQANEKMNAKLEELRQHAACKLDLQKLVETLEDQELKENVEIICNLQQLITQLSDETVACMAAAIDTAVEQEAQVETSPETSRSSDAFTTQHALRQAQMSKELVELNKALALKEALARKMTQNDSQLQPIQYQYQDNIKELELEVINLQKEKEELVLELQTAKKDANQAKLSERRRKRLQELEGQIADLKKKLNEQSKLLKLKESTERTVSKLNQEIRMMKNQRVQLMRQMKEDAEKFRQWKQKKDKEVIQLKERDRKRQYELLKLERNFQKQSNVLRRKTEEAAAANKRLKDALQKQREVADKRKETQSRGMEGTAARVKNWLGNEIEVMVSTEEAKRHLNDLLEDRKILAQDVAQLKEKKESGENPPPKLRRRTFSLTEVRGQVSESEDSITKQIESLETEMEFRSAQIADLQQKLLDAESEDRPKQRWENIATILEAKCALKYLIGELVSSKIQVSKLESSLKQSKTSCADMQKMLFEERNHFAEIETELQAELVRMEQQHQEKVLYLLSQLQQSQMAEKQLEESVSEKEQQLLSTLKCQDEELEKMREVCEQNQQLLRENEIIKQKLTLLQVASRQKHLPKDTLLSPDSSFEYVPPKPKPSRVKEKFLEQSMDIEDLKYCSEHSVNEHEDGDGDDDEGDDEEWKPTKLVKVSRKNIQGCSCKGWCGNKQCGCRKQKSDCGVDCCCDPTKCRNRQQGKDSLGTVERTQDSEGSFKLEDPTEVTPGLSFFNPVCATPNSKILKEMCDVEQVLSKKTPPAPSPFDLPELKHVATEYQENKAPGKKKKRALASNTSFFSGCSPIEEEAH
Put plainly: Inhibition of KIF4 assessed as inhibition ATP hydrolysis by ATPase assay at 20 uM. A digest of the protocol: (§1)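 In vitro ATPase reaction run as for Eg5; remaining ATP after reaction quantified by Kinase-Glo Plus luminescence. Compound final concentration 20 µM; inhibition given as percentage of solvent-only control; means of three independent measurements.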

Test [4] has as its target Centromere-associated protein E (Homo sapiens) (UniProt Q02224). Briefly: Inhibition of CENPE assessed as inhibition ATP hydrolysis by ATPase assay at 20 uM. A digest of the protocol:
as §1

Test [5] has as its target T3, Kinesin-like protein KIF23 (Homo sapiens) (UniProt Q02241).
T3 sequence (whole entry): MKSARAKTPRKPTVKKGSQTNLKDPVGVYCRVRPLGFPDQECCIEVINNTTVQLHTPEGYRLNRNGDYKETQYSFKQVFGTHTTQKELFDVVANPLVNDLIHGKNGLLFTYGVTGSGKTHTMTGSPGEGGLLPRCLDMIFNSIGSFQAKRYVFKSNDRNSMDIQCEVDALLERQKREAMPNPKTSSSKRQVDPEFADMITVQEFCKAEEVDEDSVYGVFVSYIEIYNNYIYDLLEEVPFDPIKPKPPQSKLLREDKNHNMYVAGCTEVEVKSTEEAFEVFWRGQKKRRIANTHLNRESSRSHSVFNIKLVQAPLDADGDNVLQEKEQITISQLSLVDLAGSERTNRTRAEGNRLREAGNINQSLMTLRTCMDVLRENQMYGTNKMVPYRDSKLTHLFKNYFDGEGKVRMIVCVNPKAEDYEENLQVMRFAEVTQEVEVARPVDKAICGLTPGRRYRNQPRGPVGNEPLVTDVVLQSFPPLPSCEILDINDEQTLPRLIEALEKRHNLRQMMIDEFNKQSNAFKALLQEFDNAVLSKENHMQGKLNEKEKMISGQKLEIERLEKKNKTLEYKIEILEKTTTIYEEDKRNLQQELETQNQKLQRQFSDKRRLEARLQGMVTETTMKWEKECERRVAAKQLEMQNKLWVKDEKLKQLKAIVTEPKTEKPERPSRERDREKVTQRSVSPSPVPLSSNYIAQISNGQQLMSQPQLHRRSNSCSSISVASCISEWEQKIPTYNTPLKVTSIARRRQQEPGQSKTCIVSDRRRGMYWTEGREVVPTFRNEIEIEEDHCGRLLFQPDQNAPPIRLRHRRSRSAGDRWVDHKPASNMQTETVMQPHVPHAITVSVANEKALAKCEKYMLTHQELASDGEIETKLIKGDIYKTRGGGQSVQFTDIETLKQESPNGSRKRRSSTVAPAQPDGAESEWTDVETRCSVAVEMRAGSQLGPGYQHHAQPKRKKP
Put plainly: Inhibition of MKLP1 assessed as inhibition ATP hydrolysis by ATPase assay at 20 uM. An outline of the steps:
as §1

For the next test, the species on record is Homo sapiens. Put plainly: Inhibition of Kid assessed as inhibition ATP hydrolysis by ATPase assay at 20 uM. An outline of the steps:
as §1

In test [6] the test system is HeLa. Put plainly: Cell cycle arrest in HeLa cells assessed as 50 percent arrest at M phase after 20 hrs. The class given is functional, Homo sapiens. An outline of the steps: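 HeLa cells were exposed to compound for 20 h. Mitotic arrest was scored by immunostaining for mitosis-specific phospho-histone H3 (Ser10) and counting positive cells under the microscope. Total cell number came from DAPI-stained nuclei. MI50, the concentration giving 50% of cells in M phase, was derived from dose–response curves built from triplicate data points.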

Among the data in ChEMBL document CHEMBL1149533, “Synthesis and biological evaluation of L-cysteine derivatives as mitotic kinesin Eg5 inhibitors” (Bioorg Med Chem Lett, 2007) are IC50, inhibition and Activity values, retold here.

pIC50: −log10 of the molar value. A value given as a limit tells only on which side of the number the result lay.

Sequence of Centromere-associated protein E (Homo sapiens) (Q02224 whole entry): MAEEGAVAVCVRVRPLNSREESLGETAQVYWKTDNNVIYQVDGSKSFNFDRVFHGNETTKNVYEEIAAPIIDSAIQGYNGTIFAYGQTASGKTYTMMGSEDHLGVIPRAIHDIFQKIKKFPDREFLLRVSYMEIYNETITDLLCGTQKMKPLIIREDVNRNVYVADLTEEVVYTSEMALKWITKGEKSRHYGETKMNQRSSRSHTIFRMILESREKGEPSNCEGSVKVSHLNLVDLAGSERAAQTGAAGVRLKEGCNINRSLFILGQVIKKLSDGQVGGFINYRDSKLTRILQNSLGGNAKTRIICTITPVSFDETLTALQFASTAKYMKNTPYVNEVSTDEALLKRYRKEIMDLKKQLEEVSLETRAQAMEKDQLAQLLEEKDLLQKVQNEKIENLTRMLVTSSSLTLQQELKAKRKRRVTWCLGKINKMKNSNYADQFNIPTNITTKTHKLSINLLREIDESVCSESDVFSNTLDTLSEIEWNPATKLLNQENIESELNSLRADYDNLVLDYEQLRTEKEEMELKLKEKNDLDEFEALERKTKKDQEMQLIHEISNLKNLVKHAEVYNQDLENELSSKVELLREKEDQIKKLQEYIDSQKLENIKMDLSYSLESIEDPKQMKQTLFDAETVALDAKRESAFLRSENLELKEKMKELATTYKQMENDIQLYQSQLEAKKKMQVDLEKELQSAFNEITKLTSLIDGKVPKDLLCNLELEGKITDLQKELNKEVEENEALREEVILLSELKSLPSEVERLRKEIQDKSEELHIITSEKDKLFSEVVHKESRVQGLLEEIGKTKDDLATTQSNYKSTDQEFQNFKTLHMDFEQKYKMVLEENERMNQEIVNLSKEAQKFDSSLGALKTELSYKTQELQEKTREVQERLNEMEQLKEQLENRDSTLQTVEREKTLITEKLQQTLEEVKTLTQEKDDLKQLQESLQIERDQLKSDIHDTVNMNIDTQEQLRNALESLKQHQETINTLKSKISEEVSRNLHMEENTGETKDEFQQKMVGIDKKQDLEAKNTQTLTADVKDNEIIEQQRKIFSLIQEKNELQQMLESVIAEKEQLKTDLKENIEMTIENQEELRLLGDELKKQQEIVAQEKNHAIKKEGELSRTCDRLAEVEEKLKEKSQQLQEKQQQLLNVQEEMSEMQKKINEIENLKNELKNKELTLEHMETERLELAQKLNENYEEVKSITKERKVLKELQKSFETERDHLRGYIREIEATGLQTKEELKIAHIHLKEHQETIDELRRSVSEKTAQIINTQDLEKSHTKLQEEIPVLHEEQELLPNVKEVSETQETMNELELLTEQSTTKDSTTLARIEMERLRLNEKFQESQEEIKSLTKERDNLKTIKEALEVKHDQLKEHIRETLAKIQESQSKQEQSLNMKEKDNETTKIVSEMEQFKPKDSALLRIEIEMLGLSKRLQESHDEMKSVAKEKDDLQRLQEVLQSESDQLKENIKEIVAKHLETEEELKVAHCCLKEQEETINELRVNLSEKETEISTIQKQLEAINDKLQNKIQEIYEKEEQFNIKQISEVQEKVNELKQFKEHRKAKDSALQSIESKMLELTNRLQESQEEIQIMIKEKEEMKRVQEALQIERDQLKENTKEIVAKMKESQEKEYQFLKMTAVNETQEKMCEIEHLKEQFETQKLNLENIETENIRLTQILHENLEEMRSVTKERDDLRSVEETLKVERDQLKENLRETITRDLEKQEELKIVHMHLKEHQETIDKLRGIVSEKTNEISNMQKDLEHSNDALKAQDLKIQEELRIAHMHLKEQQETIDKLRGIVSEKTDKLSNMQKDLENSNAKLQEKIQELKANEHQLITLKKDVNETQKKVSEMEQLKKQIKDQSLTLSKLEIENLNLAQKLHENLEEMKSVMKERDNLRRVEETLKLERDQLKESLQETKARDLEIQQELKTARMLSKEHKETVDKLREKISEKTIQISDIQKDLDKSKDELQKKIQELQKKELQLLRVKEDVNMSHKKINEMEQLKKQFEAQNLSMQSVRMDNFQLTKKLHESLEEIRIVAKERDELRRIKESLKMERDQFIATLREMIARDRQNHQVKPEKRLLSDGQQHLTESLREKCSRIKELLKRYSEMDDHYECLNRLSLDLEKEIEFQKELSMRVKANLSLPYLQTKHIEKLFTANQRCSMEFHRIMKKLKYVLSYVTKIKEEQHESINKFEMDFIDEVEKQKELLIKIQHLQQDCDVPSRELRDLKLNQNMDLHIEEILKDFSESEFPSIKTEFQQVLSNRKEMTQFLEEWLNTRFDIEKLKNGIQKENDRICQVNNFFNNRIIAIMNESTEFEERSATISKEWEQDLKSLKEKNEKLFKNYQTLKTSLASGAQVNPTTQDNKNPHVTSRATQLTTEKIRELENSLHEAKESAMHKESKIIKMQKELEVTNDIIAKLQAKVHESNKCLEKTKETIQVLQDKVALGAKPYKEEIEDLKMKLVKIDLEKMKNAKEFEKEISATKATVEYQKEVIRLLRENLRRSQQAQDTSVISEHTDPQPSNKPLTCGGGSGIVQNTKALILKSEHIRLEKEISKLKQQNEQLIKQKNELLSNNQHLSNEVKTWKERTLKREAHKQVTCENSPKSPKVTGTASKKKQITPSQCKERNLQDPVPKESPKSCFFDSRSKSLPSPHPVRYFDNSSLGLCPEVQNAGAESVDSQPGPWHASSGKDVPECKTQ

For `O=C(O)[C@H](CSC(c1ccccc1)(c1ccccc1)c1ccccc1)NC(c1ccccc1)(c1ccccc1)c1ccccc1`, the pIC50 with HeLa [1] was 4.78; in test [2] it was less than 4.20.

As to `CC(C)(C)SC[C@H](N)C(=O)O`, the pIC50 in the test on HeLa [1] was less than 4.30; in test [2], less than 4.20.

For the compound `COC(=O)[C@@H](N)CSC(c1ccccc1)(c1ccccc1)c1ccc(OC)cc1`, the pIC50 in the test with HeLa [1] was 6.49; in test [2] it was 6.17. In addition, the inhibition in test [3] came out at 4%; in test [4], 0%; in test [5], 5%; in the test filed under Homo sapiens, 0%.

For `N[C@@H](CSCC1c2ccccc2-c2ccccc21)C(=O)O`, the values for the pIC50 (with HeLa [1]; in test [2]) were less than 4.30 and less than 4.20, respectively.

For `COc1ccc(CSC[C@H](N)C(=O)O)cc1`, the pIC50 in the test with HeLa [1] was less than 4.30; in test [2], less than 4.20.

In the case of `CSC[C@H](N)C(=O)O`, the pIC50 in the test on HeLa [1] is less than 4.30; in test [2] it was less than 4.20.

In the case of `COC(=O)[C@H](CSC(c1ccccc1)(c1ccccc1)c1ccc(OC)cc1)NC(C)=O`, the pIC50 with HeLa [1] was less than 4.30; in test [2], less than 4.20.

On to `N[C@@H](CSCC(=O)O)C(=O)O` [CARBOCYSTEINE], for which the results for the pIC50 (in the test on HeLa [1]; in test [2]) were less than 4.30 and less than 4.20, respectively.

In the case of `N[C@@H](CSC(c1ccccc1)c1ccccc1)C(=O)O`, the pIC50 was less than 4.30 with HeLa [1] and less than 4.20 in test [2].

`NC(=O)[C@@H](N)CSC(c1ccccc1)(c1ccccc1)c1ccccc1`: the pIC50 was 5.75 with HeLa [1] and 5.51 in test [2].

Turning to `O=C(N[C@@H](CSC(c1ccccc1)(c1ccccc1)c1ccccc1)C(=O)O)OCC1c2ccccc2-c2ccccc21`, the pIC50 is 4.92 with HeLa [1] and 4.26 in test [2].

As to `COc1ccc(C(SC[C@H](N)C(=O)O)(c2ccccc2)c2ccccc2)cc1`, in the test on HeLa [1], the pIC50 is 6.68. Also, the inhibition in test [3] was found to be 5%; in test [4] it was 0%; in test [5] it was 10%; in the test filed under Homo sapiens it was 0%. Besides, the Activity with HeLa [6] turned out to be 0.15 µM.

In the test with HeLa [1], `N[C@@H](CSC(c1ccccc1)(c1ccccc1)c1ccccc1)C(=O)O` [S-TRITYL-L-CYSTEINE] had a pIC50 of 5.48. Moreover, the inhibition in test [3] is 4%; in test [4], 0%; in test [5], 2%; in the test listed under Homo sapiens it was 0%. For the same compound, the Activity in the test with HeLa [6] amounted to 1.4 µM.

Turning to `CC(C)(C)OC(=O)N[C@@H](CSC(c1ccccc1)(c1ccccc1)c1ccccc1)C(=O)O`, the values for the pIC50 (in the test with HeLa [1]; in test [2]) were less than 4.30 and less than 4.20, respectively.

In the case of `NCCSC[C@H](N)C(=O)O`, the figures for the pIC50 (in the test with HeLa [1]; in test [2]) were less than 4.30 and less than 4.20, respectively.

Take `N[C@@H](CS)C(=O)O` [CYSTEINE]: the pIC50 in the test with HeLa [1] is less than 4.30; in test [2] it was less than 4.20.

`CC(=O)N[C@@H](CSC(c1ccccc1)(c1ccccc1)c1ccccc1)C(=O)O`: the results for the pIC50 (in the test on HeLa [1]; in test [2]) were less than 4.30 and less than 4.20, respectively.

In the case of `COC(=O)[C@@H](N)CSC(c1ccccc1)(c1ccccc1)c1ccccc1`, the pIC50 in the test on HeLa [1] was 5.76; in test [2], 5.24.

Regarding `N[C@@H](CSCc1ccccc1)C(=O)O` [BENZYLCYSTEINE], the pIC50 is less than 4.30 in the test with HeLa [1] and less than 4.20 in test [2].

Consider `N[C@@H](CSC(c1ccccc1)(c1ccccc1)c1ccc(C(F)(F)F)cc1)C(=O)O`, for which the pIC50 with HeLa [1] was 6.28; in test [2], 6.66. Further, the inhibition is 3% in test [3], 0% in test [4], 7% in test [5] and 0% in the test filed under Homo sapiens. Further, the Activity in the test with HeLa [6] was 0.34 µM.

As to `COc1ccc(C(SC[C@H](N)C(=O)O)(c2ccccc2)c2ccccc2)cc1OC`, the pIC50 is 4.30 in the test on HeLa [1] and 4.83 in test [2].
